Results: ChEMBL document CHEMBL1250442, “Inhibiting gene expression at transcription start sites in chromosomal DNA with antigene RNAs” (Nat Chem Biol, 2005)
The source made the active and inactive calls. The rule behind the calls is not given here.

How the values were obtained:
T47D [1] = experiment: Inhibition of PR-A gene expression in human T47D cells at 25 nM by syber green assay; assay type: functional
Summary of the method: (§1)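 T47D cells plated at 80,000/well without antibiotics two days before Oligofectamine transfection with agRNA duplex (25 or 100 nM final); medium changed at 24 h, harvest day 5 unless stated otherwise. TRIzol total RNA; PR mRNA by real-time PCR with SYBR Green: 50 °C 2 min, 95 °C 10 min, 40 cycles 95 °C 15 s/60 °C 1 min.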

T47D [2] = experiment: Inhibition of PR-B gene expression in human T47D cells at 25 nM by syber green assay; assay type: functional; summary of the method: as §1
T47D [3] = experiment: Inhibition of PR-A gene expression in human T47D cells at 25 nM by syber green assay in presence of 10 nM estradiol; assay type: functional, cell-based
T47D [4] = experiment: Inhibition of PR-B gene expression in human T47D cells at 25 nM by syber green assay in presence of 10 nM estradiol; assay type: functional, cell-based
T47D [5] = experiment: Inhibition of PR-A mRNA gene expression in human T47D cells at 100 nM by syber green assay; assay type: functional; summary of the method: as §1
T47D [6] = experiment: Inhibition of PR-B mRNA gene expression in human T47D cells at 100 nM by syber green assay; assay type: functional
Summary of the method: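 T47D cells in RPMI-1640 with 10% FBS, NEAA, insulin, 37 °C, 5% CO2. Plated two days before transfection without antibiotics. Oligofectamine-mediated duplex RNA transfection at 100 nM final, medium changed at 24 h, harvest five days post-transfection. Total RNA extracted with TRIzol. hPR mRNA quantified by SYBR Green qPCR: 50 °C 2 min, 95 °C 10 min, then 40 cycles of 95 °C 15 s / 60 °C 1 min.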

| Structure (SMILES) | inhibition at 0.025 µM (T47D [1]) [%] | inhibition at 0.025 µM (T47D [2]) [%] | inhibition (T47D [3]) | inhibition (T47D [4]) | inhibition at 0.1 µM (T47D [5]) [%] | inhibition at 0.1 µM (T47D [6]) [%] |
| --- | --- | --- | --- | --- | --- | --- |
| Cc1cn(CC(=O)N(CCNC(=O)CN(CCNC(=O)CN(CCNC(=O)CN(CCNC(=O)CN(CCNC(=O)CN(CCNC(=O)CN(CCNC(=O)CN(CCNC(=O)CN(CCNC(=O)CN(CCNC(=O)CN(CCNC(=O)CN(CCNC(=O)CN(CCNC(=O)CN(CCNC(=O)CN(CCNC(=O)CN(CCNC(=O)CN(CCNC(=O)CN(CCNC(=O)CN(CCNC(=O)CN(CCNC(=O)CN)C(=O)Cn2cnc3c(N)ncnc32)C(=O)Cn2cnc3c(N)ncnc32)C(=O)Cn2cnc3c(N)ncnc32)C(=O)Cn2cnc3c(=O)[nH]c(N)nc32)C(=O)Cn2ccc(N)nc2=O)C(=O)Cn2ccc(=O)[nH]c2=O)C(=O)Cn2cnc3c(=O)[nH]c(N)nc32)C(=O)Cn2ccc(=O)[nH]c2=O)C(=O)Cn2ccc(N)nc2=O)C(=O)Cn2ccc(=O)[nH]c2=O)C(=O)Cn2cnc3c(=O)[nH]c(N)nc32)C(=O)Cn2cnc3c(=O)[nH]c(N)nc32)C(=O)Cn2ccc(N)nc2=O)C(=O)Cn2ccc(N)nc2=O)C(=O)Cn2cnc3c(N)ncnc32)C(=O)Cn2cnc3c(=O)[nH]c(N)nc32)C(=O)Cn2ccc(=O)[nH]c2=O)C(=O)Cn2ccc(N)nc2=O)C(=O)Cn2ccc(N)nc2=O)CC(=O)NCCN(CC(=O)NCC(=O)O)C(=O)Cn2cc(C)c(=O)[nH]c2=O)c(=O)[nH]c1=O | < 20 | < 20 | Active | Active | < 20 | < 20 |
| Cc1cn(CC(=O)N(CCNC(=O)CN(CCNC(=O)CN(CCNC(=O)CN(CCNC(=O)CN(CCNC(=O)CN(CCNC(=O)CN(CCNC(=O)CN(CCNC(=O)CN(CCNC(=O)CN(CCNC(=O)CN(CCNC(=O)CN(CCNC(=O)CN(CCNC(=O)CN(CCNC(=O)CN(CCNC(=O)CN(CCNC(=O)CN(CCNC(=O)CN(CCNC(=O)CN(CCNC(=O)CN(CCNC(=O)CN)C(=O)Cn2cnc3c(=O)[nH]c(N)nc32)C(=O)Cn2ccc(=O)[nH]c2=O)C(=O)Cn2ccc(=O)[nH]c2=O)C(=O)Cn2cnc3c(=O)[nH]c(N)nc32)C(=O)Cn2ccc(=O)[nH]c2=O)C(=O)Cn2ccc(=O)[nH]c2=O)C(=O)Cn2cnc3c(N)ncnc32)C(=O)Cn2cnc3c(=O)[nH]c(N)nc32)C(=O)Cn2cnc3c(N)ncnc32)C(=O)Cn2cnc3c(N)ncnc32)C(=O)Cn2cnc3c(N)ncnc32)C(=O)Cn2cnc3c(=O)[nH]c(N)nc32)C(=O)Cn2ccc(N)nc2=O)C(=O)Cn2ccc(=O)[nH]c2=O)C(=O)Cn2cnc3c(=O)[nH]c(N)nc32)C(=O)Cn2ccc(=O)[nH]c2=O)C(=O)Cn2ccc(N)nc2=O)C(=O)Cn2ccc(=O)[nH]c2=O)C(=O)Cn2cnc3c(=O)[nH]c(N)nc32)CC(=O)NCCN(CC(=O)NCC(=O)O)C(=O)Cn2cc(C)c(=O)[nH]c2=O)c(=O)[nH]c1=O | < 20 | < 20 | Active | Active | < 20 | < 20 |
| Cc1cn(CC(=O)N(CCNC(=O)CN(CCNC(=O)CN(CCNC(=O)CN(CCNC(=O)CN(CCNC(=O)CN(CCNC(=O)CN(CCNC(=O)CN(CCNC(=O)CN(CCNC(=O)CN(CCNC(=O)CN(CCNC(=O)CN(CCNC(=O)CN(CCNC(=O)CN(CCNC(=O)CN(CCNC(=O)CN(CCNC(=O)CN(CCNC(=O)CN(CCNC(=O)CN(CCNC(=O)CN(CCNC(=O)CN)C(=O)Cn2cnc3c(N)ncnc32)C(=O)Cn2cnc3c(=O)[nH]c(N)nc32)C(=O)Cn2cnc3c(N)ncnc32)C(=O)Cn2cnc3c(=O)[nH]c(N)nc32)C(=O)Cn2cnc3c(=O)[nH]c(N)nc32)C(=O)Cn2cnc3c(N)ncnc32)C(=O)Cn2cnc3c(=O)[nH]c(N)nc32)C(=O)Cn2cnc3c(=O)[nH]c(N)nc32)C(=O)Cn2cnc3c(N)ncnc32)C(=O)Cn2cnc3c(=O)[nH]c(N)nc32)C(=O)Cn2cnc3c(=O)[nH]c(N)nc32)C(=O)Cn2ccc(N)nc2=O)C(=O)Cn2cnc3c(=O)[nH]c(N)nc32)C(=O)Cn2ccc(=O)[nH]c2=O)C(=O)Cn2ccc(=O)[nH]c2=O)C(=O)Cn2cnc3c(=O)[nH]c(N)nc32)C(=O)Cn2ccc(=O)[nH]c2=O)C(=O)Cn2ccc(=O)[nH]c2=O)C(=O)Cn2cnc3c(N)ncnc32)CC(=O)NCCN(CC(=O)NCC(=O)O)C(=O)Cn2cc(C)c(=O)[nH]c2=O)c(=O)[nH]c1=O | < 20 | < 20 | Active | Active | < 20 | < 20 |
